Measured values taken from ChEMBL document CHEMBL1154539, “Identification of small molecules that inhibit GSK-3beta through virtual screening” (Bioorg Med Chem Lett, 2009).
The source made the active and inactive calls. The rule behind the calls is not given here.

Assays:
[1] = target: T1, Glycogen synthase kinase-3 beta (Homo sapiens, UniProt P49841); assay: Inhibition of GSK3-beta at 10 uM by Z'-LYTE kinase assay
Method in brief: (§1)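 Z'-LYTE fluorescence-ratio (FRET) kinase assay with GSK-3β and its peptide substrate. Relative inhibition was plotted against increasing compound concentrations and IC50 taken from the inhibition curves. […] is percent inhibition at a single 10 µM compound concentration.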
Target sequence in this assay (P49841 whole entry, looked up): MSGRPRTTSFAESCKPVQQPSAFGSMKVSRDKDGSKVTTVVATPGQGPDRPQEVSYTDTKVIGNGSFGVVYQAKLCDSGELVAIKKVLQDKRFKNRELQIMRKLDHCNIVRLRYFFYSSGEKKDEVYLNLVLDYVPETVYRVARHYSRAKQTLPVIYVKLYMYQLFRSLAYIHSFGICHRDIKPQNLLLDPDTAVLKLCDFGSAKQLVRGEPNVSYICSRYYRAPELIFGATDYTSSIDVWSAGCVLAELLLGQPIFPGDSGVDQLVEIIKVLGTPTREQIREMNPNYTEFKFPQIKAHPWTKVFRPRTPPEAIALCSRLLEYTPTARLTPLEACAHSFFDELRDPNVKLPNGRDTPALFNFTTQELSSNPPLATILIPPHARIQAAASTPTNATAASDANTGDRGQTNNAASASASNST

[2] = target: T1, Glycogen synthase kinase-3 beta; assay: Inhibition of GSK3-beta by Z'-LYTE kinase assay; method in brief: as §1
Target sequence in this assay (P49841 whole entry): as the sequence (P49841 whole entry, looked up) above

[3] = target: T2, Protein kinase C alpha type (Homo sapiens, UniProt P17252); assay: Inhibition of PKCalpha
Method in brief: (§2)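 Counter-screen kinases (PKA, CSNK2, PKC, CDK1) were run under near-identical reaction conditions per the manufacturer's instructions, each with its own suitable substrate. Values are percent inhibition at a single 100 µM compound concentration, or IC50 in µM.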

[4] = Inhibition of PKA at 100 uM
[5] = target: Cyclin-dependent kinase 1 (Homo sapiens) (UniProt P06493); assay: Inhibition of CDK1 at 100 uM
Chain of Cyclin-dependent kinase 1 (Homo sapiens) (P06493 whole entry, looked up): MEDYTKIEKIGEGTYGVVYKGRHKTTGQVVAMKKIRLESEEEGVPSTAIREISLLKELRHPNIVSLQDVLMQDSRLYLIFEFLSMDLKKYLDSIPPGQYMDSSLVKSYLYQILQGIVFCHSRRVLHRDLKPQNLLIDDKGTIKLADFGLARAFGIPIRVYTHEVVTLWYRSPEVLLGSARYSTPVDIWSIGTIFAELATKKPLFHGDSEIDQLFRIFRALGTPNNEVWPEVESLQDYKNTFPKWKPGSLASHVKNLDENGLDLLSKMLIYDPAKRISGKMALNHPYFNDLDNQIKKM

[6] = Inhibition of CSNK2 at 100 uM
[7] = target: T2, Protein kinase C alpha type; assay: Inhibition of PKCalpha at 100 uM
[8] = Inhibition of PKA; method in brief: as §2
[9] = target: T1, Glycogen synthase kinase-3 beta; assay: Inhibition of GSK3-beta by ATP competitive inhibition based assay
Method in brief: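 GSK-3β enzyme velocity was measured with substrate across various ATP levels at increasing inhibitor concentrations. Mode of inhibition was read from Lineweaver–Burk double-reciprocal plots.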
Target sequence in this assay (P49841 whole entry, looked up): as the sequence (P49841 whole entry, looked up) above

[10] = target: T1, Glycogen synthase kinase-3 beta; assay: Inhibition of GSK3-beta in myoblasts assessed as beta-casein accumulation at 2 uM after 3 hrs by immunoblot; settings: in the assay text read “beta-catenin” for “beta-casein”
Method in brief: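 C2C12 myoblasts plated at 5 × 10⁵ were exposed to compound at 2 µM for 3 h. Cells were lysed for total protein, run on SDS–PAGE and immunoblotted with anti-β-catenin antibody.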
Target sequence in this assay (P49841 whole entry, looked up): as above

inhibition [1] | IC50 [2] | IC50 [3] | inhibition [4] | inhibition [5] | inhibition [6] | inhibition [7] | IC50 [8] | Activity [9] | Activity [10] | Compound
80% | 1.86 µM | 38.7 µM | 20% | 20% | 31% | 51% |  |  |  | O=c1sn(CCc2ccccc2)c(=O)n1Cc1ccc(F)cc1
65% | 0.539 µM | 4.1 µM | 75% | 15% | 21% | 93% | 17 µM |  |  | CCOC(=O)Cn1sc(=O)n(CC(=O)N2CCCCC2)c1=O
65% | 7.15 µM | 13.8 µM | 30% | 15% | 30% | 88% |  |  |  | CCn1sc(=O)n(Cc2ccccc2)c1=O
75% | 1.01 µM | 48.3 µM | 81% | 12% | 36% | 78% | 6.9 µM |  |  | CCOC(=O)Cn1sc(=O)n(-c2ccc(C(=O)OCC)cc2)c1=O
84% | 0.467 µM | 5.3 µM | 87% | 18% | 21% | 89% | 2.2 µM | Active | Active | CCOC(=O)Cn1sc(=O)n(-c2cccc(C(=O)OCC)c2)c1=O
74% | 0.548 µM | 5.8 µM | 35% | 0% | 17% | 84% |  | Active |  | O=c1sn(-c2ccccc2)c(=O)n1CCCl
